In PubChem BioAssay AID743208 (The Scripps Research Institute Molecular Screening Center, 2013):
The campaign covered roughly 2,100 compounds. About 30 (1%) were called active.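 Rule for the calls: active = inhibition above about 20% chosen separately for each screening run (limit read from the data); inactive = the rest.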 These entries were drawn from the full list.

What follows are compounds tested against Disintegrin and metalloproteinase domain-containing protein 10 (Homo sapiens) (UniProt O14672) (assay: blockers of ADAM10 peptide cleavage – biochemical, QFRET, triplicate, confirmation (AID 743208;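 note: 0% = DMSO wells and 100% = marimastat wells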)). Conditions: EDANS fluorescence, at 6.95 µM, active compounds read high.
Summary of the method: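 Material: ADAM10 enzyme, FRET peptide substrate; input: ADAM10 added as 2X solution at 20 nM; signal: fluorescence 359/460 nm; also added: DM2 FRET peptide substrate, 20 µM (2X solution); read-out basis: % inhibition relative to DMSO and marimastat wells; incubation: 30 min preincubation and 3 h reaction at 25 °C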

Disintegrin and metalloproteinase domain-containing protein 10 (Homo sapiens), sequence (O14672 214-748 limits assumed): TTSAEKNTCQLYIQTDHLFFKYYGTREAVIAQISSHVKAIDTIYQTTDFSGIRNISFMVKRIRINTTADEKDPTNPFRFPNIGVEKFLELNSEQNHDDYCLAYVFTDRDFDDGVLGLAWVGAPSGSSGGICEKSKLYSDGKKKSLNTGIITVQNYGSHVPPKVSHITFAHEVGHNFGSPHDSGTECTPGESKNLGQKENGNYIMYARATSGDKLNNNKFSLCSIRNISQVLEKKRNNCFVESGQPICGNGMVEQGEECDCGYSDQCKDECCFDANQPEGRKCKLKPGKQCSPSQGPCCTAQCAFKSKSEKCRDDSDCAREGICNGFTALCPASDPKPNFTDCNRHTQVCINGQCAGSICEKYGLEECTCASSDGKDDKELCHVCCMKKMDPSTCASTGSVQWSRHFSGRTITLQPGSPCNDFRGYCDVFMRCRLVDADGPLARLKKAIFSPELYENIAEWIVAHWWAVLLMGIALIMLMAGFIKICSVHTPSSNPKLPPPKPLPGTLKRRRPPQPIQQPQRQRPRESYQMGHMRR

inhibition, inactive:
COc1cc(Cl)c(S(=O)(=O)N2CCN(Cc3ccc4c(c3)OCO4)CC2)cc1Cl 3.51%
O=C(/C=C/c1ccc(F)cc1)NC(=S)NNC(=O)c1cccnc1 0.49%
O=C(CC(O)(C(F)(F)F)C(F)(F)F)Nc1ccc(Cl)c(Cl)c1 2.03%
CCOc1ccc(N2C(=O)CC(N(CCc3ccc(OC)c(OC)c3)C(=S)Nc3ccccc3)C2=O)cc1 (stereo unspecified) 0.13%
CC(C)(C)OC(=O)CNC(=O)c1[nH]cnc1C(=O)N[C@@H](Cc1ccccc1)C(=O)OCc1ccccc1 6.97%
COc1cccc(C2CC(c3ccccc3)=NN2S(=O)(=O)c2ccccc2)c1OC (stereo unspecified) 4.77%
Cc1cc(C)cc(NC(=S)NCCc2c[nH]c3ccccc23)c1 2.41%
COc1ccc(NS(=O)(=O)c2ccc(C)c(C(=O)NNC(=O)c3csc(N4CCOCC4)n3)c2)cc1 2.95%
CCC1(C)Cc2c(sc3nnn(CC(=O)Nc4ccc(Cl)cc4)c(=O)c23)CO1 (stereo unspecified) 6.24%
O=C(CSC1=NCCS1)Nc1nc(-c2ccccc2)cs1 0.24%
COc1ccc(C(N)c2csc(NC(=O)Nc3cccc(C(F)(F)F)c3)n2)cc1 (stereo unspecified) 3.14%
O=C1NC(Nc2nc3ccccc3s2)(C(F)(F)F)C(=O)N1C1CCCCC1 (stereo unspecified) 3.12%
Cc1cc(C)cc(NC(=O)CSCc2cnn(-c3ccccc3)c2-n2cccc2)c1 7.84%
Cc1ccc(OCc2nnc(SC/C=C/c3ccccc3)n2Cc2ccco2)cc1 5.61%
CC(C)(C)N1C(=O)[C@H]2[C@@H](c3ccc(Br)cc3)N3C(=O)N(c4cccc(Cl)c4)C(=O)[C@@]3(C)[C@H]2C1=O 2.62%
O=C(Nc1cccc(S(=O)(=O)Nc2ccc(Cl)cc2)c1)c1ccc2c(c1)OCCO2 8.03%
O=C(NCc1ccccc1)c1onc(CSc2nc3ccccc3[nH]2)c1C(=O)NCc1ccccc1 5.46%
CC(C)Oc1ccc(CC(=O)NNC(=S)Nc2ccc(Br)cc2)cc1 3.54%
COC(=O)C1NN=C(C(=O)c2ccc(Br)cc2)C1c1cccc(Br)c1 (stereo unspecified) 3.07%
COc1ccc(C(=O)NNC(=S)NC(=O)c2ccccc2)cc1 0.52%
COc1ccc([C@H]2CC(=O)C=C(c3ccc(OC(F)(F)F)cc3)C2)cc1OC 1.68%
COc1cc(/C=C2/SC(=S)N(Cc3ccccc3)C2=O)cc(OC)c1O 7.56%
O=C(Oc1cccc(N2C(=O)C3C4c5ccccc5C(c5ccccc54)C3C2=O)c1)c1ccco1 (stereo unspecified) 3.26%
CC1(C)C=Cc2c(ccc3c2OC[C@@H](c2ccc(O)cc2O)C3)O1 9.96%
CCOc1cc(/C=N/NC(=O)c2cc(-c3ccccc3)nc3ccccc23)ccc1O 9.93%
C=C(C)COc1ccc(-c2n[nH]c(C)c2-c2ccccc2)c(O)c1 5.81%
Cc1cccc(CCNS(=O)(=O)c2ccc(S(=O)(=O)NC3CCCC3)cc2)c1 0.65%
Cc1ccccc1-n1c(SCC(=O)Nc2cccc3ccccc23)nc(O)cc1=O -0.12%
COc1ccccc1CC1(C)C(=O)Nc2ccc(OC(F)(F)F)cc21 (stereo unspecified) 0.74%
O=C(OCc1ccc(-c2ccccc2)cc1)c1cccc(O)c1 12.8%
O=S(=O)(c1cccc(S(=O)(=O)N2CCC(n3nnc4ccccc43)CC2)c1)N1CCCCC1 0.35%
COc1cccc(NC(=O)CN2CCN(c3nc(-c4cccc(OC)c4)cs3)CC2)c1 8.73%
C=CCC[C@@H](Cc1ccc(F)cc1)C(=O)O[C@H](CNC(=O)[C@H](CC=C)CC(=O)N(CCO)Cc1ccccc1)c1ccccc1 11.4%
COc1cccc(NC(=O)C2C(c3ccccc3)C2(Cl)Cl)c1 (stereo unspecified) 5.98%
CCOc1cc(NC(=O)c2ccccc2C(=O)O)c(OCC)cc1NC(=O)c1ccccc1F 3.74%
O=C(Cc1ccc(Cl)c(Cl)c1)Nc1ccc(SC(F)F)cc1 7.73%
COc1cccc(CC2(CO)CCCN(Cc3ccc(OC(F)F)cc3)C2)c1 (stereo unspecified) -1.93%
Cc1cc(O)ccc1-c1cc(C(=O)NCc2cc(C(F)(F)F)cc(C(F)(F)F)c2)[nH]n1 1.37%
Cn1nc(C(F)(F)F)c(C(=O)Nc2cccc(C(F)(F)F)c2)c1SCc1ccc(Cl)cc1 7.28%
CCC(C)(C)c1ccc(Oc2ccc(NC(=O)COC(=O)C3=COCCO3)cc2)cc1 9.01%
Cc1[nH]c2ccccc2c1C(=O)COC(=O)c1c(-c2ccccc2)noc1C 3.43%
Cn1c(CNc2nc(-c3ccccc3)cs2)nnc1SCC(=O)c1ccccc1 0.21%
COc1cc(/C=N/n2c(C)n[nH]c2=S)ccc1OCc1ccccc1 -0.86%
COc1ccc(C(CCN(Cc2ccc(OC)c(OC)c2)C(=O)CCl)c2ccccc2)cc1 (stereo unspecified) 2.71%
O=S(=O)(c1ccccc1)N(Cc1cccc(F)c1)c1ccccc1 3.92%
Cc1ccc(N(NC(=O)C(C)(C)O)C(=O)c2ccccc2)cc1C 0.68%
Cc1ccc(C)c(NC(=S)NNC(=O)c2csc(C)c2)c1 3.38%
Cc1ccc(/C=N/NC(=O)CSc2nc3ccccc3o2)cc1 0.27%
COc1ccc(OCCCn2cccc2/C=C2/C(=N)N3OC(C)=CC3=NC2=O)cc1 1.45%
COc1ccc(C(=O)NN2C(=O)C3C(c4ccccc4)C=CC(c4ccccc4)C3C2=O)cc1 (stereo unspecified) 6.22%
COc1ccc(S(=O)(=O)N2CCN(C(C)C(=O)Nc3ccc(C(C)C)cc3)CC2)cc1 (stereo unspecified) 4.39%
COc1ccc(C2CC(c3ccccc3)=NN2C(=O)COC(=O)COc2ccccc2)cc1 (stereo unspecified) 8.14%
O=C(CSCc1ccc(Br)cc1)Nc1ccc(S(=O)(=O)N2CCCCCC2)cc1 7.76%
Cc1cnc(C(=O)OCc2c(C)cc(C(C)(C)C)cc2C)cn1 0.57%
Cc1cc(Nc2ccccc2)n(C(=O)c2ccc(N)cc2)n1 2.25%
CCCCCc1c(-c2ccc(OC)c(OC)c2)ncn1CCc1ccccc1OC 5.03%
O=C(CC1SC(=Nc2ccccc2)N(Cc2ccccn2)C1=O)Nc1cccc(Cl)c1 (stereo unspecified) 7.51%
CC(C)(C)c1ccc(S(=O)(=O)NCC2CCN(C(=O)C(=O)c3cc4ccccc4o3)CC2)cc1 6.76%
CCCC(=O)n1nc(NCc2ccc(OC)cc2)nc1NCc1ccc(OC)cc1 9.12%
O=C1[C@H]2[C@@H](c3ccc(F)cc3)N3C(=O)N(c4ccc(C(F)(F)F)cc4)C(=O)[C@@]3(Cc3ccccc3)[C@H]2C(=O)N1C1CCCCC1 8.51%
CN(C)S(=O)(=O)c1cccc(NC(=O)COC(=O)C2(c3ccccc3F)CCCC2)c1 2.23%
O=C(NC(Cc1c[nH]c2ccccc12)C(=O)N/N=C/c1ccc(Br)cc1)c1cccs1 (stereo unspecified) 9.54%
S=c1[nH]cc(-c2ccc(Cl)cc2)n1-c1ccccc1 1.28%
COC(=O)[C@@]12C[C@@H](CC(=O)NCCCCc3ccccc3)C(=O)N(CCc3ccc(OC)c(OC)c3)C1=CCC(C)(C)C2 5.78%
O=C(COC(=O)CCCSc1nc2ccccc2[nH]1)Nc1ccc(Oc2ccccc2)cc1 10.7%
COc1ccc([C@@H]2[C@@H]3C(=O)N(C(C)(C)C)C(=O)[C@@H]3[C@]3(Cc4ccccc4)C(=O)N(c4cccc(Br)c4)C(=O)N23)cc1 5.88%
CC1(Cc2cccc(C#N)c2)C(=O)Nc2ccc(-c3cccc(C(F)(F)F)c3)cc21 (stereo unspecified) 10.6%
Cc1ccc(NC(=O)c2nc[nH]c2C(=O)N[C@@H](CCCCNC(=O)OC(C)(C)C)C(=O)OC(C)(C)C)cc1 11.2%
O=Cc1cn(CCOc2ccc(F)cc2)c2ccccc12 2.15%
CCOc1ccc(Nc2oc(Cc3ccccc3)nc2C#N)cc1 1.49%
N/C(Cc1ccc([N+](=O)[O-])cc1)=N\OC(=O)COc1ccc2ccccc2c1 3.81%
CC(C)(C)OC(=O)N1CCC(NC(=O)c2[nH]cnc2C(=O)N[C@@H](Cc2ccccc2)C(=O)OCc2ccccc2)CC1 9.68%
Cc1cc(C)cc(NS(=O)(=O)c2ccc(Oc3ncc(C(F)(F)F)cc3Cl)cc2)c1 10.8%
Cc1ccc(S(=O)(=O)N2CCN(C(=O)COC(=O)c3c(C)cc(C)cc3C)CC2)c(C)c1 5.29%
Cc1ccc(S(=O)(=O)N(CC(=O)Nc2cccnc2)c2ccc(Br)cc2)cc1 2.78%
COc1ccc(Cl)cc1NC(=O)CN(C)C(=O)CCCc1c[nH]c2ccccc12 3.45%
O=C(NCCc1ccc(Cl)cc1Cl)c1cc([N+](=O)[O-])c[nH]c1=O 0%
C=CC[C@H](CC(=O)N(CCO)Cc1ccccc1)C(=O)N[C@@H](COC(=O)[C@@H](CC=C)Cc1ccc(F)cc1)Cc1ccccc1 8.13%
COc1cc(C2CC(=O)N3CN(Cc4ccccc4)CSC3=C2C#N)ccc1OCc1ccccc1 (stereo unspecified) 5.28%
CC(N=Cc1nc(-c2ccccc2)oc1O)c1ccccc1 (stereo unspecified) 2.54%
C=CCC[C@@H](Cc1ccc(F)cc1)C(=O)OC[C@H](Cc1c[nH]c2ccccc12)NC(=O)[C@@H](CC=C)CC(=O)N(CCO)Cc1ccccc1 10.1%
COc1ccc(Cl)cc1NC(=O)COC(=O)C(CC(C)C)N1C(=O)C2CC=CCC2C1=O (stereo unspecified) 2.32%
Cc1cccc(C2c3[nH]c4ccccc4c3CCN2C(=O)c2cc(-c3cccn3C)n[nH]2)n1 (stereo unspecified) 6.14%
N#Cc1nc(Cc2cccc3ccccc23)oc1NCc1ccc2c(c1)OCO2 6.72%
C#CCN(C[C@H]1[C@H](OC(=O)NC2CCCC2)[C@H](OC(=O)NC2CCCC2)C[C@H]2C(=O)N(c3ccccc3)C(=O)[C@@H]12)S(=O)(=O)c1ccc(C)cc1 2.92%
Cc1ccc(NS(=O)(=O)c2ccc(C)c(NC(=O)COc3ccc4ccccc4c3)c2)c(C)c1 9.74%
O=C(CNC(=O)c1ccc(Cl)cc1Cl)NCC(=O)Nc1ccccc1N1CCOCC1 0.46%
CCOc1ccc(Br)cc1S(=O)(=O)Nc1ccc(C(=O)OC(C)C(=O)N(C)c2ccccc2)cc1 (stereo unspecified) 9.44%
CCC(C(=O)OCC(=O)Nc1ccccc1-c1ccccc1)c1ccccc1 (stereo unspecified) 2.14%
Cc1csc(NC(=S)Nc2cccc(Cl)c2)n1 7.9%
CC(C)Oc1cc(F)ccc1-c1cc(C(=O)Nc2cccc(Cl)c2)[nH]n1 9.22%
c1ccc2c(CCN3CCNC[C@H]3Cc3cccc4ccccc34)cccc2c1 5.45%
COc1cc(/C=N/O)cc(Br)c1OS(=O)(=O)c1ccc(C)cc1 2.32%
O=C1[C@H]2[C@@H](c3ccc(C(F)(F)F)cc3)N[C@]3(CCCN(Cc4ccc(Br)cc4)C3=O)[C@H]2C(=O)N1Cc1ccccc1 6.04%
CC(C)(C)c1ccc(C(=O)Nc2cc(Cl)c(Br)cc2C(=O)O)cc1 3.89%
CC(C)C(=O)Nc1cccc(NC(=S)NC(=O)C(c2ccccc2)c2ccccc2)c1 7.37%
